Bioassay records as filed in PubChem.
DNMT1 inh: blocks human DNA methyltransferase DNMT1. DNMT1 molecular beacon, Hinp1I cleavage, fluorescence. inhibition (reported as % activation of signal), % at 10 µM. hit rate 0.83% among 360,000; in the data active means inhibition above about 50%
STEP inh: blocks human striatal-enriched tyrosine phosphatase. recombinant STEP, OMFP fluorogenic substrate, fluorescence. P54829. inhibition, % at 20 µM. hit rate 0.25% among 360,000. AID 588621;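 active means inhibition at 20 µM, scaled per plate between control wells, above about 37%, limit read from the data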
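Also added – OMFP at 25 µM · Test system – STEP tyrosine phosphatase · Technique – FITC-channel fluorescence of OMFP product · Schedule – 20 min at room temperature, dark · Evaluation – control-normalized % inhibition with plate pattern correction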
LMPTP inh: LMPTP (human) inhibition; P24666; recombinant LMPTP-A, OMFP fluorogenic substrate, fluorescence intensity; AID 651560; hit rate 0.22% among 360,000; inhibition, % at 20 µM;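 active means compounds that cut the enzyme signal by at least half of the control window in the single-dose screen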
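Test system – LMPTP-A enzyme · Amount – LMPTP-A at 0.625 nM final in the reaction · Buffer or medium – Bis-Tris pH 6.0, DTT, detergent · Reagent – OMFP 400 µM · Doses – single 20 µM dose · Schedule – reaction 50 min, room temperature, dark · Detection – fluorescence intensity of OMFP turnover product · Evaluation – percent inhibition versus substrate-only and uninhibited controls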
CSN inh: CSN deneddylation inhibition; Q92905; Purified CSN, SCF-Nedd8-OG deneddylation, fluorescence polarization; inhibition, % at 12.5 µM; hit rate 0.38% among 360,000; AID 651999;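 active means pattern-corrected inhibition above about 35%, with an unprinted fluorescence ratio check between 0.5 and 1.5, limit read from the data, passing the limit was not always enough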
Target sequence (Q92905 whole entry, looked up, one chain of several): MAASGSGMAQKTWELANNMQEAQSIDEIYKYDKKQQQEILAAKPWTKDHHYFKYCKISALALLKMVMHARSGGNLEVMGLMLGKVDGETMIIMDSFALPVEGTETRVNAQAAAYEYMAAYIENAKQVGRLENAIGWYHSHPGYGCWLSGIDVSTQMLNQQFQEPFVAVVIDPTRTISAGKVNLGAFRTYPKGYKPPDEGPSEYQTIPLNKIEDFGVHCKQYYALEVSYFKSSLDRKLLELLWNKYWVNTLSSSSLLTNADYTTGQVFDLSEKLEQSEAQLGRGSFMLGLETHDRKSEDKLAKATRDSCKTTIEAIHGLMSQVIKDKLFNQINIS
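assay system = purified human Csn5 enzyme expressed in HEK293T cells | amount = 0.24 nM enzyme | buffer or medium = Tris/NaCl/DTT buffer, pH 7.5 | reagent = 10 nM SCFSkp2-Nedd8OG | compound = one concentration, 12.5 µM, 0.25% DMSO | times = 90 min reaction at room temperature | signal = FP | read-out basis = % inhibition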
SUMO1 PPI mod: alters human SUMO1 binding to SIM partners; SUMO1 binding to a labelled peptide, TR-FRET, 1 h; inhibition, % at 20 µM; hit rate 0.33% among 360,000; AID 602429; in the data active means inhibition above about 37%
Target sequence (P63165 whole entry, looked up): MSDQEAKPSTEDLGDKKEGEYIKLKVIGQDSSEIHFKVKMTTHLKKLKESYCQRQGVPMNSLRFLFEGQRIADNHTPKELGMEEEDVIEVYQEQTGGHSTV
Scp-1 inhibitor: inhibitors of human Scp-1 phosphatase; Q9GZU7; Recombinant Scp1, phosphopeptide, malachite green phosphate absorbance; inhibition, % at 20 µM; hit rate 0.88% among 340,000; AID 493091;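 active means inhibition above about 50% at 20 µM, limit read from the data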
Target sequence (Q9GZU7 76-261 limits assumed): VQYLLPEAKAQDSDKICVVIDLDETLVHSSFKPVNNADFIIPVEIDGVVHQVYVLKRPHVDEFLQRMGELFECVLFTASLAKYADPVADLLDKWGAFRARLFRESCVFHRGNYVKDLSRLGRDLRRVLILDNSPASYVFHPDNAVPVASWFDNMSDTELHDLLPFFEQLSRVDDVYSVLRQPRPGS
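Material: truncated SCP-1 phosphatase (76-261aa) / Buffer or medium: 50 mM Tris acetate pH 5.5, 0.005% Tween-20, 10 mM MgCl2 / Compound dosing: one concentration, 20 µM, with 1.0% DMSO / Incubation: 45 min room-temperature reaction, 5 min colour, 30 min stabiliser / Detection: colorimetric free-phosphate detection, absorbance 630 nm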
Scp-1 conf: confirmation of human Scp-1 phosphatase inhibitors; shares compounds with Scp-1 inhibitor; recombinant SCP-1 catalytic domain, phosphate release, malachite green absorbance; inhibition, % at 20 µM; hit rate 61% among 2,500
Scp-1 MG ctr: colorimetric interference in Scp-1 counter-screen | shares compounds with Scp-1 inhibitor | Colorimetric interference counterscreen, malachite green absorbance 630 nm | apparent inhibition (interference), % at 20 µM | 2,500 tested, under 10 active | AID 540313;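 further: compounds added after enzyme reaction finished so only phosphate colour detection is probed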
Scp-1 Tm shift: validation of human Scp-1 inhibitors by thermal shift binding; shares compounds with Scp-1 inhibitor; Recombinant SCP1, Sypro Orange thermal shift Tm; thermal shift relative to vanadate control, % at 40 µM; hit rate 25% among 1,500;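 active means substances whose mean melting-temperature shift, as a percentage of the reference inhibitor's shift, reaches about 5.3%, limit read from the data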
Beacon interf DR: shows spectral interference in the DNMT1 beacon assay | IC50, µM | 200 tested, under 10 active | shares compounds with DNMT1 inh | molecular beacon fluorescence, spectral interference counter-screen; call rule not given here
DNMT1 confirm: confirmation of human DNMT1 inhibitors | shares compounds with DNMT1 inh | DNMT1 molecular beacon HinP1I cleavage, fluorescence | inhibition, % at 10 µM | hit rate 8% among 2,300;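 active means average inhibition of at least 30% in the single-concentration confirmation test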
DNMT1 interf: shows spectral interference in the DNMT1 beacon assay. hit rate 1% among 2,300. AID 602387. DNMT1 molecular beacon spectral interference counterscreen, fluorescence 485/520. activation (fluorescence interference), % at 10 µM. shares compounds with DNMT1 inh;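 active means activation of at least 30% at 10 µM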;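 further: DNMT1 catalytic domain with a HinP1I cleavage step and a FAM/dabcyl DNA beacon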
Hits are given with their value; - = inactive; . = no result given; ! = repeats disagree. An excerpt weighted towards active compounds, which were near 2% of everything screened.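 How the source made its calls, unless noted: active means inhibition of at least 30% at 20 µM; inactive means the rest.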

SMILES	DNMT1 inh	STEP inh	LMPTP inh	CSN inh	SUMO1 PPI mod	Scp-1 inhibitor	Scp-1 conf	Scp-1 MG ctr	Scp-1 Tm shift	others
CC(C)[N+]12CCC(CC1)C(C(O)(c1ccccc1)c1ccccc1)C2 (configuration not stated)	-	-	-	-	-	99	87	-	-
COc1ccc(OC)c(NC(=O)N2C[C@H]3C[C@@H](C2)c2cccc(=O)n2C3)c1	-	-	-	-	-	-	.	.	.
CCOP(=O)(OCC)c1cc(C)c(O)c(C(C)(C)C)c1	-	-	-	-	-	-	.	.	.
Cn1nc(-c2ccc(OCC(=O)N3CCN(Cc4ccccc4)CC3)cc2)c2ccccc2c1=O	-	-	-	-	-	-	.	.	.
COc1ccccc1C(=O)Nc1ccc2c(c1)CC1(C(=O)N(C)C(=O)N(C)C1=O)C1CCCN21 (configuration not stated)	-	-	-	-	-	-	.	.	.
Cc1cc(/C=C2\C(=O)NC(=O)N(c3ccccc3F)C2=O)c(C)n1-c1cc(C(=O)O)cc(C(=O)O)c1	87	42	-	-	-	55	32	-	9.9	Beacon interf DR=-;DNMT1 confirm=-;DNMT1 interf=-
OC1/C(=C/c2ccccc2C(F)(F)F)N2CCC1CC2 (configuration not stated)	-	-	-	-	-	-	.	.	.
CCN(CC)c1ccc(/C=C2/C(=O)NC(=O)N(CC3CCCO3)C2=O)cc1 (configuration not stated)	-	-	-	-	-	-	.	.	.
O=c1[nH]c(=S)n(CCC2=CCCCC2)c(O)c1/C=N/N1CCOCC1	-	-	-	-	-	-	.	.	.
Cc1ccccc1N1C(=O)NC(=O)/C(=C/c2ccc(N3CCOCC3)o2)C1=O	-	-	-	-	-	-	.	.	.
CCOC(=O)c1ccccc1C(=O)OCC	-	-	-	-	-	-	.	.	.
CNC(C(=O)c1ccccc1)C(OC(C)=O)c1cccc([N+](=O)[O-])c1 (configuration not stated)	-	-	-	-	-	88	-	-	.
CC(C)CC(NC(=O)CCCNC(=O)CCC(=O)OC1O[C@H]2OC3(C)CC[C@H]4[C@H](C)CCC(C1C)C24OO3)C(=O)O (some centres not stated)	-	-	-	-	-	95	-	-	.
COc1ccc(CNCCc2c(C)[nH]c3ccc(OC(F)(F)F)cc23)c(OC)c1	-	-	-	-	-	-	.	.	.
COCCCn1c(N)c(C(=O)Nc2ccccc2)c2nc3ccccc3nc21	-	-	-	-	-	-	.	.	.
COc1ccc(-c2ccc3c(c2)CN(c2cccc(Cl)c2)Cc2cnnn2-3)cc1	-	-	-	-	-	.	.	.	.
COc1ccc(CN2C(=O)NC(=O)/C(=C/c3ccoc3)C2=O)cc1	101	68	-	-	-	72	71	-	-	DNMT1 confirm=-;DNMT1 interf=-
COc1cc2c(cc1OC)-c1c(OC)c(OC)cc3c1[C@H](C2)[N+](C)(C)CC3	-	-	-	-	-	55	-	-	.
Cc1ccc2c(c1Cl)NC(C(=O)O)C1CC(Sc3ccccc3[N+](=O)[O-])C(Cl)C21 (configuration not stated)	71	-	-	-	-	60	65	-	18	DNMT1 confirm=-;DNMT1 interf=-
CC1CCCC(C2(O)C(=O)Nc3ccccc32)C1=O (configuration not stated)	-	-	-	-	-	57	-	-	.
C[C@]12C=CC(=O)C=C1C=C[C@@H]1C2CC[C@]2(C)C(=O)CCC12 (some centres not stated)	-	-	-	-	-	-	.	.	.
CC[N+](C)(CC)CCCCOc1ccc2c(c1)C(=O)c1cc(OCCCC[N+](C)(CC)CC)ccc1-2	54	-	-	-	-	103	62	-	-	Beacon interf DR=-;DNMT1 confirm=39;DNMT1 interf=-
C=CCn1c(O)c(/C(C)=N/N2CCN(C)CC2)c(=O)[nH]c1=O	-	-	-	-	-	-	.	.	.
CCC(CO)(C(=O)OC1C[N+]2(C)CCC1CC2)c1ccccc1 (configuration not stated)	-	-	-	-	-	94	80	-	-
CC(=O)c1ccc(OC(C)C)c(Cc2c(O)[nH]c(=S)[nH]c2=O)c1	-	-	-	-	-	-	.	.	.
SMILES	DNMT1 inh	STEP inh	LMPTP inh	CSN inh	SUMO1 PPI mod	Scp-1 inhibitor	Scp-1 conf	Scp-1 MG ctr	Scp-1 Tm shift	others
CCN(CC)P(=O)(c1n(CC)cc[n+]1CC)N(CC)CC	-	-	-	-	-	103	80	-	-
O=C(O)c1ccccc1-c1ccc(C=C2C(=O)N(c3ccccc3)C(=S)N(c3ccccc3)C2=O)o1	-	-	-	-	-	58	54	-	-
CCOC(=O)[C@]12Cc3ccc4ccccc4c3[C@H]1N(Cc1ccccc1)C(=O)c1ccccc12	.	.	-	-	-	.	.	.	.
CCCCCC(=O)N[C@@H](c1ccccc1)[C@@H](O)C(=O)O[C@H]1C[C@@]2(O)[C@@H](OC(=O)c3ccccc3)C3[C@](C)(C(=O)[C@H](O)C(=C1C)C2(C)C)[C@@H](OC1OCC(O)C(O)C1O)C[C@H]1OC[C@@]31OC(C)=O (some centres not stated)	-	-	-	-	-	-	-	-	.
O=c1cccc2n1CC1CC2CN(c2nc(N3CCCCC3)nc(N3CCCCC3)n2)C1 (configuration not stated)	-	-	-	-	-	-	.	.	.
CCOC(=O)C1=C(C)c2ccccc2OC1(C(=O)OCC)c1ccccc1 (configuration not stated)	-	-	-	-	-	103	39	-	-
Cn1c[n+](C)cc1C(O)c1ccccc1 (configuration not stated)	-	-	-	-	-	92!	84	-	-
